≈ marks a conversion by molar mass, not a printed value.
What was measured:
[1] = Ratio of fAUC (24 hrs) in NMRI mouse at 80 mg/kg administered every 8 hrs to MIC for Staphylococcus aureus E19977; format: functional
Summary of the method: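 Modeled free AUC over 24 h divided by the MIC, not measured directly. Single subcutaneous DCX doses were given to NMRI mice, and plasma was assayed by S. lutea bioassay. Noncompartmental analysis used trapezoidal mean points plus a fitted monoexponential extrapolated to 24 h. Free fraction came from a square-root fit to plasma ultrafiltration binding (10–400 mg/liter spike, 1 h, 37°C). The MIC was measured by broth microdilution at pH 7.4.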

Staphylococcus aureus [2] = test: Antimicrobial activity against Staphylococcus aureus E19977 by broth microdilution method at pH 7.4
Staphylococcus aureus [3] = test: Antimicrobial activity against Staphylococcus aureus E19977 infected in human THP-1 cells after 24 hrs; format: functional, organism-based; settings: E19977, THP-1, 24 h
Summary of the method: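 Human THP-1 macrophages were infected with opsonized S. aureus at 4 bacteria per macrophage for 45 min. Non-phagocytized bacteria were removed by washing and a brief incubation in PBS with gentamicin 50 mg/liter. Cells were then incubated up to 24 h with DCX over a wide range of extracellular concentrations. The read-out was Δlog CFU per mg cell protein versus time zero (n = 3), with sigmoidal fitting and Cstatic by interpolation.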

Staphylococcus aureus [4] = test: Bactericidal activity against Staphylococcus aureus ATCC 25923 assessed as log reduction in bacterial count at 10 times MIC after 5 hrs by time-kill assay; format: functional
Summary of the method: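 Broth time-kill: MSSA at 10⁶ CFU/ml exposed to a wide range of dicloxacillin concentrations. CFU counted after 5 and 24 h and expressed as change in log₁₀ CFU/ml from time zero. Multiples refer to the MIC by CLSI microdilution at pH 7.4. n = 3.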

Staphylococcus aureus [5] = test: Bactericidal activity against Staphylococcus aureus ATCC 25923 infected in human THP1 cells assessed as log reduction in bacterial count at 100 times MIC after 24 hrs by time-kill assay; format: functional, THP-1
Summary of the method: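 Intracellular model in THP-1 macrophages: opsonized S. aureus was added at 4 bacteria per macrophage for 45 min. Non-phagocytized bacteria were removed by washing and brief PBS incubation with gentamicin (50 mg/liter). Cells were then incubated up to 24 h with a wide range of extracellular dicloxacillin concentrations. Result is change in log₁₀ CFU per mg cell protein from time zero. n = 3.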

fAUC/MIC [1]: 63.49 h
MIC (Staphylococcus aureus [2]): 0.5 µg/mL (≈ 1.06 µM)
EC50 (Staphylococcus aureus [3]): 0.31 µg/mL (≈ 0.659 µM)
SMILES: Cc1onc(-c2c(Cl)cccc2Cl)c1C(=O)N[C@@H]1C(=O)N2[C@@H]1SC(C)(C)[C@@H]2C(=O)O [DICLOXACILLIN]
FC (Staphylococcus aureus [4]): <1
FC (Staphylococcus aureus [5]): <1

From ChEMBL document CHEMBL1255483, “Intra- and extracellular activities of dicloxacillin against Staphylococcus aureus in vivo and in vitro” (Antimicrob Agents Chemother, 2010)
